Data: ChEMBL document CHEMBL3244306, “Folate analogues altered in the C9-N10 bridge region: N10-Toxylisohomofolic acid and N10-Toxylisohomoaminopterin” (1978)
≈ marks a conversion by molar mass, not a printed value. Calls of active or inactive are those of the source. No cut-off for these calls is given here.

Legend:
[1] = biological target: T1, Thymidylate synthase (Lactobacillus casei) (UniProt P00469); assay: Inhibition of Lactobacillus casei thymidylate synthase assessed as conversion of dUMP32 to dTP32PP at 1 X 10^-4 M after 30 mins relative to control; details: Lacticaseibacillus casei
T1 sequence (whole entry): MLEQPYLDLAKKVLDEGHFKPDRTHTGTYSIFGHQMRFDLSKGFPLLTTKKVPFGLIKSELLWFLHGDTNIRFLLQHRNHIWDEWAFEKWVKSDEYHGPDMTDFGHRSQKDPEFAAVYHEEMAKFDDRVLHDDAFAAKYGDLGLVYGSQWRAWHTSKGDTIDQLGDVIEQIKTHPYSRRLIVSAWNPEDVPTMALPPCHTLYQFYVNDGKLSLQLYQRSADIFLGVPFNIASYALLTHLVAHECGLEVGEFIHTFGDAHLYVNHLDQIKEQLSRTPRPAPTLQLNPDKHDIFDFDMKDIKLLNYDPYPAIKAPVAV

Lacticaseibacillus casei [2] = assay: Antibacterial activity against methotrexate-resistant Lactobacillus casei assessed as growth inhibition up to 4 ug/ml; type: functional, organism-based
Enterococcus faecium [3] = assay: Antibacterial activity against Streptococcus faecium ATCC 8043 assessed as growth inhibition; type: functional
Enterococcus faecium [4] = assay: Antibacterial activity against methotrexate-resistant Streptococcus faecium assessed as growth inhibition up to 4 ug/ml; type: functional, organism-based
Lacticaseibacillus casei [5] = assay: Antibacterial activity against Lactobacillus casei ATCC 7469 assessed as growth inhibition; type: functional
[6] = biological target: Dihydrofolate reductase (Lactobacillus casei) (UniProt P00381); assay: Inhibition of Lactobacillus casei DHFR at 6.2 X 10^-5 M relative to control; details: Lacticaseibacillus casei
Pediococcus = assay: Antimicrobial activity against Pediococcus cerevisiae ATCC 8081 assessed as growth inhibition; type: functional
Lacticaseibacillus casei [7] = assay: Inhibition of 5-[14C]methyltetrahydrofolate uptake in Lactobacillus casei at 4 X 10^-7 M relative to control; type: functional
How it was run: (§1)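 Cells (1.0 × 10⁹, 1.0 mg dry weight) in 0.1 M potassium phosphate pH 6.5 with 1% glucose and […] (40000 cpm) 5-[¹⁴C]methyltetrahydrofolate, 1.0 mL total. Incubated 1 min at 37 °C, then stopped by membrane filtration with three ice-cold saline washes. Dried filters were scintillation counted. Uptake is compared with a control.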

[8] = biological target: Dihydrofolate reductase (Lactobacillus casei) (UniProt P00381); assay: Inhibition of Lactobacillus casei DHFR at 1 X 10^-4 M relative to control; details: Lacticaseibacillus casei
Lacticaseibacillus casei [9] = assay: Inhibition of 5-[14C]methyltetrahydrofolate uptake in Lactobacillus casei at 1.6 X 10^-6 M relative to control; type: functional; how it was run: as §1
[10] = biological target: T1, Thymidylate synthase (Lactobacillus casei); assay: Inhibition of Lactobacillus casei thymidylate synthase assessed as conversion of dUMP32 to dTP32PP at 6 X 10^-5 M after 30 mins relative to control; details: Lacticaseibacillus casei
Lacticaseibacillus casei [11] = assay: Inhibition of 5-[14C]methyltetrahydrofolate uptake in Lactobacillus casei at 1.5 X 10^-5 M relative to control; type: functional; how it was run: as §1
Lacticaseibacillus casei [12] = assay: Inhibition of 5-[14C]methyltetrahydrofolate uptake in Lactobacillus casei at 1 X 10^-4 M relative to control; type: functional; how it was run: as §1

Dihydrofolate reductase (Lactobacillus casei), sequence (P00381 whole entry): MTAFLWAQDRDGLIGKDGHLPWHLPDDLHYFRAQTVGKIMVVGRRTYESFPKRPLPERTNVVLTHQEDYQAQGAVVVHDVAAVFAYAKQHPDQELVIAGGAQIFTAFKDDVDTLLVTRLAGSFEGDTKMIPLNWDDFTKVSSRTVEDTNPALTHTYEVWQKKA

SMILES | inhibition [1] [%] | growth inhibition (GI) (Lacticaseibacillus casei [2]) | growth inhibition (GI) (Enterococcus faecium [4]) | growth inhibition (GI) (Pediococcus) | inhibition at 0.4 µM (Lacticaseibacillus casei [7]) [%] | inhibition [8] [%] | inhibition [10] [%] | other results
Cc1ccc(S(=O)(=O)N(Cc2ccc(C(=O)N[C@@H](CCC(=O)O)C(=O)O)cc2)Cc2cnc3nc(N)nc(N)c3n2)cc1 | 20 | inactive | inactive | inactive | 50 | – | – | GI50 (Enterococcus faecium [3]): 3.8 µg/mL (≈ 6.24 µM); GI50 (Lacticaseibacillus casei [5]): 0.2 µg/mL (≈ 0.329 µM); inhibition [6]: 50%
Cc1ccc(S(=O)(=O)N(Cc2ccc(C(=O)O)cc2)Cc2cnc3nc(N)nc(N)c3n2)cc1 | 0 | – | – | – | – | 17 | – | inhibition at 1.6 µM (Lacticaseibacillus casei [9]): 50%
Cc1ccc(S(=O)(=O)N(Cc2ccc(C(=O)O)cc2)Cc2cnc3nc(N)nc(O)c3n2)cc1 | – | – | – | – | – | 25 | 15 | –
COC(=O)c1ccc(CN(Cc2cnc3nc(N)nc(O)c3n2)S(=O)(=O)c2ccc(C)cc2)cc1 | – | – | – | – | – | 23 | 16 | inhibition at 15 µM (Lacticaseibacillus casei [11]): 50%
COC(=O)c1ccc(CN(CC2=Nc3c(N)nc(N)nc3NC2)S(=O)(=O)c2ccc(C)cc2)cc1 | 0 | – | – | – | – | 0 | – | inhibition at 100 µM (Lacticaseibacillus casei [12]): 32%
Cc1ccc(S(=O)(=O)N(Cc2ccc(C(=O)N[C@@H](CCC(=O)O)C(=O)O)cc2)Cc2cnc3nc(N)nc(O)c3n2)cc1 | – | inactive | inactive | inactive | 50 | 32 | 12 | growth inhibition (GI) (Enterococcus faecium [3]): inactive; growth inhibition (GI) (Lacticaseibacillus casei [5]): inactive
